We go through 4 molecules from PMC12505120 (RSC Advances, 2025).

Like-named read-outs stand apart in the source and are kept apart here.

Assay [1] has as its target HSA (Homo sapiens, UniProt P02768). The assay is described as follows: HSA tryptophan fluorescence quenching. The following applies: for Stern–Volmer quenching constant Ksv × 10^4: values × 10^4, HSA 2.5 μM, Tris–HCl pH 7.4, 10% DMSO, 24 h; for ΔG: ΔG = −RT ln Kb; for predominant interaction mode with HSA: according to Ross's proposal from the signs of ΔH and ΔS. The format is binding. In a few lines:
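HSA in Tris–HCl (4.5 mM Trizma HCl, 0.5 mM Trizma base, 50 mM NaCl) held at 2.5 μM with test compound at 1, 2.5, 5, 10, 15, 20, 25 or 30 μM, using 10% DMSO. Incubated 24 h in a water bath at 300 K or 310 K. Excitation 270 nm, emission 300–500 nm, triplicates. Intensity at 330 nm fitted to Stern–Volmer (F0/F vs [Q]) and log((F0−F)/F) vs log[Q]. ΔG = −RT ln Kb.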

The subject of assay [2] is bovine serum albumin (BSA). The following applies: cited from earlier work.

HSA, sequence (P02768 25-609): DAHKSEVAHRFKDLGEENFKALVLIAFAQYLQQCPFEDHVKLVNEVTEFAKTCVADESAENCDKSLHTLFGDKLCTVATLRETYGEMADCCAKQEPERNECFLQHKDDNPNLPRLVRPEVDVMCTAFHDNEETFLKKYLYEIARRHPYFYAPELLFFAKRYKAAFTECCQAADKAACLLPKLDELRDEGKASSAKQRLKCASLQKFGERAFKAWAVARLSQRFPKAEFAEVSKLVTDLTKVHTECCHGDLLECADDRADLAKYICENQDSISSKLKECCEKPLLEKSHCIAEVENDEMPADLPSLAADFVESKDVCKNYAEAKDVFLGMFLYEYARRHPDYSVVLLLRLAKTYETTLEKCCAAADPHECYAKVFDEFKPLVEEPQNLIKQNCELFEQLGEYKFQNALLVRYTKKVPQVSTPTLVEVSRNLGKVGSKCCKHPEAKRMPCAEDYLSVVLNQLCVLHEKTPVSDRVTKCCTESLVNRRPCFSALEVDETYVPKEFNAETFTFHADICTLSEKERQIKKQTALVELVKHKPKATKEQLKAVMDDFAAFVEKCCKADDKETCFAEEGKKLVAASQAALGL

Regarding `COc1ccc(/C=C/c2ccc(B3OC(C)(C)C(C)(C)O3)cc2)cc1` [3b], in assay [1] (T 300 K), the ΔS came out at 82.1 J mol^−1 K^−1, the “Stern–Volmer quenching constant Ksv × 10^4” value came out at 5.91 M^−1 and the ΔG was -5.69 kcal/mol. For the same molecule, in assay [1] (T 310 K), the ΔS came to 83.3 J mol^−1 K^−1, the “Stern–Volmer quenching constant Ksv × 10^4” value is 8.69 M^−1 and the ΔG is -6.36 kcal/mol. The “predominant interaction mode with HSA” value in assay [1] is “hydrophobic interactions”. Besides, the fluorescence quenching mechanism entry in assay [1] (from temperature dependence of Ksv at 300 and 310 K) was “dynamic fluorescence quenching mechanism”.
As to `COc1ccc(/C=C/c2cccc3c2COB3O)cc1` [5a], in assay [1] (T 300 K), the ΔS was determined as 105.1 J mol^−1 K^−1, the “Stern–Volmer quenching constant Ksv × 10^4” value turned out to be 10.1 M^−1 and the ΔG is -7 kcal/mol. Also, in assay [1] (T 310 K), the ΔS worked out at 122.4 J mol^−1 K^−1, the “Stern–Volmer quenching constant Ksv × 10^4” value is listed as 17.7 M^−1 and the ΔG is -8.58 kcal/mol. Also, the “predominant interaction mode with HSA” value in assay [1] was “hydrophobic interactions”.
With `COc1ccc(/C=C/c2ccc(B(O)O)cc2)cc1` [7a], in assay [1] (T 300 K), the ΔS was 74.5 J mol^−1 K^−1, the “Stern–Volmer quenching constant Ksv × 10^4” value was 1.05 M^−1 and the ΔG was -6.69 kcal/mol. Besides, in assay [1] (T 310 K), the ΔS is 22.9 J mol^−1 K^−1, the “Stern–Volmer quenching constant Ksv × 10^4” value worked out at 0.53 M^−1 and the ΔG was -3.08 kcal/mol. The “predominant interaction mode with HSA” value in assay [1] was “electrostatic forces”.
With `Oc1ccccc1-c1nc2ccccc2[nH]1` [HPBI, 2-(2-hydroxyphenyl)benzimidazole], the “binding constant to BSA” value in assay [2] (HPBI complexed with benzoxaborole) is 1.2e+06 M⁻¹; in assay [2] (free HPBI), 20000 M⁻¹.
